{"source": "paper PMC10825549", "about": "(JID Innovations, 2023)", "system": "participants with atopic dermatitis", "test": "Phase 2a study ATI-1777-AD-201: safety", "format": "in vivo, human", "in_short": "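Adults with moderate/severe AD applied 2% solution or vehicle twice daily for 4 weeks. TEAEs: onset on/after first dose and before last dose […], counted once per preferred term and system organ class. Also assessed serious AEs, labs, vital signs, physical exams, 12-lead ECG. Full analysis set; safety reviewed every 4 weeks.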", "key": {"[1]": {"conditions": "TEAE, full analysis set, n = 23"}}, "note": "Where “and” joins values, the source holds several entries; their conditions need not be identical. Equal entries are not always repeated. Entries after “also recorded” stand apart in the source; their conditions may differ."}
{"molecule": "CCOC(=O)c1cnc2[nH]ccc2c1N[C@@H]1CCCN(C(=O)CC#N)C1", "note": "[ATI-1777, ethyl (R)-4-((1-(2-cyanoacetyl)piperidin-3-yl)amino)-1H-pyrrolo[2,3-b]pyridine-5-carboxylate]", "values": [{"measurement": "deaths, serious adverse events, TEAEs of special interest", "setting": "2% topical solution twice daily, 4 weeks", "result": "No deaths or serious adverse events were reported; also recorded: No deaths or treatment-emergent AEs (TEAEs) of special interest; also recorded: No deaths or serious AEs were reported"}, {"measurement": "AEs reported, proportion of participants", "setting": "2% topical solution twice daily, 4 weeks, n = 23", "result": 39.1, "unit": "%"}, {"measurement": "Acrochordon, Number of Events", "setting": "TEAE, PT, n = 23", "result": 1}, {"measurement": "Acrochordon, Number of Subjects", "setting": "TEAE, PT, n = 23", "result": "1 (4.3) n (%)"}, {"measurement": "Amylase increased, Number of Events", "setting": "TEAE, PT, n = 23", "result": 1}, {"measurement": "Amylase increased, Number of Subjects", "setting": "TEAE, PT, n = 23", "result": "1 (4.3) n (%)"}, {"measurement": "Application site irritation, Number of Events", "setting": "TEAE, PT, n = 23", "result": 0}, {"measurement": "Application site irritation, Number of Subjects", "setting": "TEAE, PT, n = 23", "result": "0 n (%)"}, {"measurement": "Application site pruritus, Number of Events", "setting": "TEAE, PT, n = 23", "result": 1}, {"measurement": "Application site pruritus, Number of Subjects", "setting": "TEAE, PT, n = 23", "result": "1 (4.3) n (%)"}, {"measurement": "Atrial fibrillation, Number of Events", "setting": "TEAE, PT, n = 23", "result": 1}, {"measurement": "Atrial fibrillation, Number of Subjects", "setting": "TEAE, PT, n = 23", "result": "1 (4.3) n (%)"}, {"measurement": "Blood CPK increased, Number of Events", "setting": "TEAE, PT, n = 23", "result": 2}, {"measurement": "Blood CPK increased, Number of Subjects", "setting": "TEAE, PT, n = 23", "result": "2 n (%) and 2 (8.7) n (%)"}, {"measurement": "COVID-19, Number of Events", "setting": "TEAE, PT, n = 23", "result": 0}, {"measurement": "COVID-19, Number of Subjects", "setting": "TEAE, PT, n = 23", "result": "0 n (%)"}, {"measurement": "Candida infection, Number of Events", "setting": "TEAE, PT, n = 23", "result": 1}, {"measurement": "Candida infection, Number of Subjects", "setting": "TEAE, PT, n = 23", "result": "1 (4.3) n (%)"}, {"measurement": "Dizziness, Number of Events", "setting": "TEAE, PT, n = 23", "result": 1}, {"measurement": "Dizziness, Number of Subjects", "setting": "TEAE, PT, n = 23", "result": "1 (4.3) n (%)"}, {"measurement": "Folliculitis, Number of Events", "setting": "TEAE, PT, n = 23", "result": 1}, {"measurement": "Folliculitis, Number of Subjects", "setting": "TEAE, PT, n = 23", "result": "1 (4.3) n (%)"}, {"measurement": "Food poisoning, Number of Events", "setting": "TEAE, PT, n = 23", "result": 1}, {"measurement": "Food poisoning, Number of Subjects", "setting": "TEAE, PT, n = 23", "result": "1 (4.3) n (%)"}, {"measurement": "Headache, Number of Events", "setting": "TEAE, PT, n = 23", "result": 2}, {"measurement": "Headache, Number of Subjects", "setting": "TEAE, PT, n = 23", "result": "2 n (%) and 2 (8.7) n (%)"}, {"measurement": "Lipase increased, Number of Events", "setting": "TEAE, PT, n = 23", "result": 1}, {"measurement": "Lipase increased, Number of Subjects", "setting": "TEAE, PT, n = 23", "result": "1 (4.3)1 n (%)"}, {"measurement": "Oropharyngeal pain, Number of Events", "setting": "TEAE, PT, n = 23", "result": 0}, {"measurement": "Oropharyngeal pain, Number of Subjects", "setting": "TEAE, PT, n = 23", "result": "0 n (%)"}, {"measurement": "Pharyngitis streptococcal, Number of Events", "setting": "TEAE, PT, n = 23", "result": 0}, {"measurement": "Pharyngitis streptococcal, Number of Subjects", "setting": "TEAE, PT, n = 23", "result": "0 n (%)"}, {"measurement": "Rash, Number of Events", "setting": "TEAE, PT, n = 23", "result": 0}, {"measurement": "Rash, Number of Subjects", "setting": "TEAE, PT, n = 23", "result": "0 n (%)"}, {"measurement": "SARS-CoV-2 test positive, Number of Events", "setting": "TEAE, PT, n = 23", "result": 0}, {"measurement": "SARS-CoV-2 test positive, Number of Subjects", "setting": "TEAE, PT, n = 23", "result": "0 n (%)"}, {"measurement": "Sinus congestion, Number of Events", "setting": "TEAE, PT, n = 23", "result": 0}, {"measurement": "Sinus congestion, Number of Subjects", "setting": "TEAE, PT, n = 23", "result": "0 n (%)"}, {"measurement": "Skin fragility, Number of Events", "setting": "TEAE, PT, n = 23", "result": 0}, {"measurement": "Skin fragility, Number of Subjects", "setting": "TEAE, PT, n = 23", "result": "0 n (%)"}, {"measurement": "Somnolence, Number of Events", "setting": "TEAE, PT, n = 23", "result": 0}, {"measurement": "Somnolence, Number of Subjects", "setting": "TEAE, PT, n = 23", "result": "0 n (%)"}, {"measurement": "Tinea infection, Number of Events", "setting": "TEAE, PT, n = 23", "result": 1}, {"measurement": "Tinea infection, Number of Subjects", "setting": "TEAE, PT, n = 23", "result": "1 (4.3) n (%)"}, {"measurement": "Transaminases increased, Number of Events", "setting": "TEAE, PT, n = 23", "result": 1}, {"measurement": "Transaminases increased, Number of Subjects", "setting": "TEAE, PT, n = 23", "result": "1 (4.3) n (%)"}, {"measurement": "Urinary tract infection, Number of Events", "setting": "TEAE, PT, n = 23", "result": 1}, {"measurement": "Urinary tract infection, Number of Subjects", "setting": "TEAE, PT, n = 23", "result": "1 n (%) and 1 (4.3) n (%)"}, {"measurement": "Cardiac disorders, Number of Events", "setting": "TEAE, SOC, n = 23", "result": 1}, {"measurement": "Cardiac disorders, Number of Subjects", "setting": "TEAE, SOC, n = 23", "result": "1 (4.3) n (%)"}, {"measurement": "Gastrointestinal disorders, Number of Events", "setting": "TEAE, SOC, n = 23", "result": 1}, {"measurement": "Gastrointestinal disorders, Number of Subjects", "setting": "TEAE, SOC, n = 23", "result": "1 (4.3) n (%)"}, {"measurement": "General disorders and administration site conditions, Number of Events", "setting": "TEAE, SOC, n = 23", "result": 1}, {"measurement": "General disorders and administration site conditions, Number of Subjects", "setting": "TEAE, SOC, n = 23", "result": "1 (4.3) n (%)"}, {"measurement": "Infections and infestations, Number of Events", "setting": "TEAE, SOC, n = 23", "result": 4}, {"measurement": "Infections and infestations, Number of Subjects", "setting": "TEAE, SOC, n = 23", "result": "3 (13.0) n (%)"}, {"measurement": "Investigations, Number of Events", "setting": "TEAE, SOC, n = 23", "result": 5}, {"measurement": "Investigations, Number of Subjects", "setting": "TEAE, SOC, n = 23", "result": "3 (13.0) n (%)"}, {"measurement": "Neoplasms benign, malignant, and unspecified (including cysts and polyps), Number of Events", "setting": "TEAE, SOC, n = 23", "result": 1}, {"measurement": "Neoplasms benign, malignant, and unspecified (including cysts and polyps), Number of Subjects", "setting": "TEAE, SOC, n = 23", "result": "1 (4.3) n (%)"}, {"measurement": "Nervous system disorders, Number of Events", "setting": "TEAE, SOC, n = 23", "result": 3}, {"measurement": "Nervous system disorders, Number of Subjects", "setting": "TEAE, SOC, n = 23", "result": "3 (13.0) n (%)"}, {"measurement": "Respiratory, thoracic, and mediastinal disorders, Number of Events", "setting": "TEAE, SOC, n = 23", "result": 0}, {"measurement": "Respiratory, thoracic, and mediastinal disorders, Number of Subjects", "setting": "TEAE, SOC, n = 23", "result": "0 n (%)"}, {"measurement": "Skin and subcutaneous tissue disorders, Number of Events", "setting": "TEAE, SOC, n = 23", "result": 0}, {"measurement": "Skin and subcutaneous tissue disorders, Number of Subjects", "setting": "TEAE, SOC, n = 23", "result": "0 n (%)"}, {"measurement": "Any AE, Number of Events", "setting": "[1]", "result": 16}, {"measurement": "Any AE, Number of Subjects", "setting": "[1]", "result": "9 (39.1) n (%)"}, {"measurement": "participants who discontinued study participation owing to TEAEs", "setting": "n = 23", "result": "No participants"}, {"measurement": "TEAE related to study treatment", "setting": "one related TEAE in the group", "result": "mild application site pruritus"}]}
